This note sets out measurements from ChEMBL document CHEMBL1128708, “Synthesis of alkyl chain-modified ether lipids and evaluation of their in vitro cytotoxicity” (J Med Chem, 1995).

Broadly, the IC50 is the concentration that gives 50% inhibition. Read a low IC50 as greater potency in that assay. For orientation: logP means a log measure of how a compound divides between an organic and an aqueous phase.

The test system of data set [1] is HL-60. In words: Cytotoxicity measured in HL-60 leukemic cells after a 24 hr incubation period. Type of data set: functional, cell-based, Homo sapiens. In a few lines: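 HL-60 cells kept in RPMI-1640 with 5% heat-inactivated FCS, penicillin/streptomycin and 2 mM L-glutamine, >90% viable before use. 10^6 cells/mL exposed 24 h to 2.5–160 μM (twofold steps). Viability by trypan blue exclusion, as % viable cells versus total control cells. IC50 taken as the concentration giving 50% mortality. Two experiments in triplicate; compounds with IC50 >30 μM tested once.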

The species entered for another data set is Rattus norvegicus. Put plainly: Maximal non-erythrolytic concentration(MNEC) was measured in erythrocytes from rat citreated blood. Type of data set: functional. The gist of the method: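 Rat citrated-blood erythrocytes washed in HBSS and mixed 9:1 with test solution for 30 min at 37 °C. Lysis read spectrophotometrically at 546 nm. Value reported as the maximal concentration (μM) causing no erythrolysis.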

Data set [2] is described as follows: Partition coefficient (logP). Type of data set: physicochemical. To be noted: octanol/water. In a few lines:
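Calculated rather than measured, for the C-1 chain including the ether O atom, by the Viswanadhan atom-based method.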

A further data set concerns A-431. Put plainly: Antiproliferative activity of compound was measured on human tumor cell line A431. Type of data set: functional, cell-based. The gist of the method: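 Adherent cells trypsinized and seeded at 5000 cells/cm2, grown in RPMI-1640 with 10% heat-inactivated FCS and 2 mM L-glutamine. After 24 h, graded concentrations dissolved in complete medium were added for 48 h (final EtOH ≤0.2%). Cells fixed with 10% TCA and stained with 0.4% SRB in 1% acetic acid. Dye solubilized in 10 mM Tris pH 10.4 and read at 550 nm, background-corrected. IC50 from dose–response curves; two to five experiments, eight replicates each.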

A further data set deals with K562. In words: Antiproliferative activity of compound was measured on human tumor cell line K-562. Type of data set: functional, cell-based. In a few lines: (§1)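 Suspension cells at 1 × 10^6 cells/mL in RPMI-1640 with 10% heat-inactivated FCS and 2 mM L-glutamine, 37 °C, 5% CO2. Incubated 120 h with graded ether lipid concentrations (final EtOH ≤0.2%), then counted electronically. IC50 from dose–response curves; two experiments in duplicate, average ± SD.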

The test system of data set [3] is HL-60. In words: Antiproliferative activity of compound was measured on human tumor cell line HL-60. Type of data set: functional, cell-based. The gist of the method: as §1

In the data set on HL-60 [1] (Homo sapiens, HL-60, 24 h), `CCCCCCCCCCCC(=O)CCCCCCOCC(COP(=O)(O)OC[C@@H](N)C(=O)O)OC` (stereo partly specified) displayed an IC50 above 160 µM. For the same molecule, the MNEC in the data set filed under Rattus norvegicus is above 200 µM.

Turning to `COC(COCCCCCCCCCCC(O)c1ccccc1)COP(=O)([O-])OCC[N+](C)(C)C` (stereo unspecified), in data set [2] (read-out: logP), the logP was found to be 4.7. The molecule further gave an IC50 with HL-60 [1] (Homo sapiens, HL-60, 24 h) above 160 µM. In the data set listed under Rattus norvegicus, this molecule came in with an MNEC above 200 µM.

Regarding `CCCCCCC(=O)CCCCCCCCCCCOCC(COP(=O)([O-])OCC[N+](C)(C)C)OC` (stereo unspecified), in data set [2] (read-out: logP), the lipophilicity (logP) came out at 5.92. Further, the IC50 in the data set on A-431 (Homo sapiens, A-431) came out at 40.6 µM; in the data set with HL-60 [1] (Homo sapiens, HL-60, 24 h), 45 µM; in the data set with K562 (Homo sapiens, K562) it was 84.5 µM; in the data set on HL-60 [3] (Homo sapiens, HL-60), 12.3 µM. The molecule further came in with an MNEC in the data set listed under Rattus norvegicus of 50 µM.

For the molecule `CCCCCCCCCCCCCCCCCCOCC(COP(=O)([O-])OCC[N+](C)(C)C)OC` (stereo unspecified) [EDELFOSINE], the logP in data set [2] (read-out: logP) amounted to 6.77. For the same molecule, the IC50 with A-431 (Homo sapiens, A-431) was 13.5 µM; in the data set on HL-60 [1] (Homo sapiens, HL-60, 24 h) it was 6.1 µM; with K562 (Homo sapiens, K562), 6.1 µM; with HL-60 [3] (Homo sapiens, HL-60) it was 1 µM. For the same molecule, the MNEC in the data set listed under Rattus norvegicus came out at 2 µM.

Consider `CCCCC(CCCC)CCCCCCOCC(COP(=O)([O-])OCC[N+](C)(C)C)OC` (stereo unspecified), for which the log partition coefficient (logP) in data set [2] (read-out: logP) amounted to 5.51. This molecule had an IC50 in the data set on HL-60 [1] (Homo sapiens, HL-60, 24 h) of 54 µM. The molecule further registered an MNEC in the data set listed under Rattus norvegicus of 20 µM.

`CCCCCCC(O)CCCCCCCCCCCOCC(COCCCCC[N+](C)(C)C)OC.[Br-]` (stereo unspecified) registered an IC50 in the data set on HL-60 [1] (Homo sapiens, HL-60, 24 h) of 25.6 µM. The MNEC in the data set listed under Rattus norvegicus turned out to be 50 µM.

As to `CCCCCCCCCCCC(=O)CCCCCCOC[C@@H](COP(=O)([O-])OCC[N+](C)(C)C)OC`, the logP in data set [2] (read-out: logP) was found to be 5.92. The IC50 is 19.7 µM in the data set on A-431 (Homo sapiens, A-431); 21.8 µM in the data set with A-431 (a-431); 5.9 µM with HL-60 [1] (Homo sapiens, HL-60, 24 h); 11.3 µM in the data set with HL-60 [1] (hl-60); 40.2 µM in the data set with K562 (Homo sapiens, K562); 39.2 µM in the data set with K562 (k562). The IC50 in the data set on HL-60 [3] (Homo sapiens, HL-60) was determined as 4.4 µM; with HL-60 [3] (hl-60), 3 µM. The MNEC in the data set filed under Rattus norvegicus is 20 µM.

In turn, `CCCCCCCCCCCC(=O)CCCCCCOCC(COCCCCC[N+](C)(C)C)OC.[Br-]` (stereo unspecified) yielded an IC50 with HL-60 [1] (Homo sapiens, HL-60, 24 h) of 4.2 µM. For the same molecule, the MNEC in the data set listed under Rattus norvegicus was determined as 5 µM.

Take `CCCCCCCCCCCC(=O)CCCCCCOCC(COP(=O)([O-])OCC[N+](C)(C)C)OC` (stereo unspecified): in data set [2] (read-out: logP), the logP was determined as 5.92. In addition, the IC50 with A-431 (Homo sapiens, A-431) worked out at 21.1 µM; in the data set with HL-60 [1] (Homo sapiens, HL-60, 24 h), 9.1 µM; with K562 (Homo sapiens, K562), 41.4 µM; with HL-60 [3] (Homo sapiens, HL-60) it was 3 µM. Besides, the MNEC in the data set listed under Rattus norvegicus came to 20 µM.

As for `CCCCCCC(CCCCCC)CCCCCCCCCCCOCC(COP(=O)([O-])OCC[N+](C)(C)C)OC` (stereo unspecified), the logP in data set [2] is 9.08. This molecule showed an IC50 in the data set on HL-60 [1] (Homo sapiens, HL-60, 24 h) of 46 µM. In addition, the MNEC in the data set filed under Rattus norvegicus is above 200 µM.

Take `CCCCCCCCCCCCCCCCCCOCC(COP(=O)(O)OC[C@@H](N)C(=O)O)OC` (stereo partly specified): the IC50 in the data set on HL-60 [1] (Homo sapiens, HL-60, 24 h) turned out to be 25.2 µM. In addition, the MNEC in the data set filed under Rattus norvegicus is above 200 µM.

Take `CCCCCCCCCCCCCCCCOP(=O)([O-])OCC[N+](C)(C)C` [MILTEFOSINE]: in the data set with HL-60 [1] (Homo sapiens, HL-60, 24 h), the IC50 stood at 20.4 µM. The MNEC in the data set filed under Rattus norvegicus came out at 2 µM.

With `COC(COCCCCCCCCCCC(=O)c1ccccc1)COP(=O)([O-])OCC[N+](C)(C)C` (stereo unspecified), the logP in data set [2] (read-out: logP) stood at 4.29. The IC50 in the data set on HL-60 [1] (Homo sapiens, HL-60, 24 h) was above 160 µM. Besides, the MNEC in the data set listed under Rattus norvegicus is above 200 µM.

`CCCCCCC(=O)CCCCCCCCCCCOCC(COP(=O)(O)OC[C@@H](N)C(=O)O)OC` (stereo partly specified) gave a 50% inhibitory concentration (IC50) in the data set with HL-60 [1] (Homo sapiens, HL-60, 24 h) of 30 µM. Also, the MNEC in the data set filed under Rattus norvegicus is above 200 µM.

Regarding `CCCCCCCCCCCCCCC(=O)CCCOCC(COP(=O)([O-])OCC[N+](C)(C)C)OC` (stereo unspecified), the logP in data set [2] (read-out: logP) worked out at 5.92. Besides, the IC50 in the data set on A-431 (Homo sapiens, A-431) was 13.5 µM; with HL-60 [1] (Homo sapiens, HL-60, 24 h), 4.1 µM; in the data set with K562 (Homo sapiens, K562) it was 10.5 µM; in the data set with HL-60 [3] (Homo sapiens, HL-60), 1.1 µM. For the same molecule, the MNEC in the data set filed under Rattus norvegicus amounted to 10 µM.

On to `CCCCCCCCCCCCCCCCCCOCC(COCCCCC[N+](C)(C)C)OC.[Br-]` (stereo unspecified), for which the IC50 with HL-60 [1] (Homo sapiens, HL-60, 24 h) is 8 µM. For the same molecule, the MNEC in the data set listed under Rattus norvegicus turned out to be 5 µM.

Take `CCCCCCCCCCCC(C)CCCCCCOCC(COP(=O)([O-])OCC[N+](C)(C)C)OC` (stereo unspecified): in data set [2] (read-out: logP), the logP came out at 7.1. Also, the IC50 with HL-60 [1] (Homo sapiens, HL-60, 24 h) is 8.9 µM. This molecule yielded an MNEC in the data set filed under Rattus norvegicus of 5 µM.

As for `CCCCCCCCC(CCCCCCOCC(COP(=O)([O-])OCC[N+](C)(C)C)OC)c1ccccc1` (stereo unspecified), the logP in data set [2] (read-out: logP) is 7.13. The molecule further showed an IC50 in the data set with HL-60 [1] (Homo sapiens, HL-60, 24 h) of 30.7 µM. This molecule returned an MNEC in the data set listed under Rattus norvegicus of 5 µM.

For the molecule `CCCCCCCCC(CCCCCCCC)CCCCCCOCC(COP(=O)([O-])OCC[N+](C)(C)C)OC` (stereo unspecified), the logP in data set [2] (read-out: logP) was 8.68. The molecule further returned an IC50 in the data set with HL-60 [1] (Homo sapiens, HL-60, 24 h) of 52 µM. Further, the MNEC in the data set listed under Rattus norvegicus was above 200 µM.

Turning to `COC(COCCCCCCCCCCCCCCCCc1ccccc1)COP(=O)([O-])OCC[N+](C)(C)C` (stereo unspecified), the logP in data set [2] (read-out: logP) is 7.59. The molecule further had a concentration for half-maximal inhibition (IC50) in the data set with HL-60 [1] (Homo sapiens, HL-60, 24 h) of 13.2 µM. For the same molecule, the MNEC in the data set filed under Rattus norvegicus amounted to 10 µM.

`CCCCCCCCCCCCCCCCC(=O)COCC(COP(=O)([O-])OCC[N+](C)(C)C)OC` (stereo unspecified): the log partition coefficient (logP) in data set [2] (read-out: logP) turned out to be 6.29. Also, the IC50 in the data set with A-431 (Homo sapiens, A-431) stood at 14.2 µM; in the data set with HL-60 [1] (Homo sapiens, HL-60, 24 h), 3.5 µM; with K562 (Homo sapiens, K562), 9 µM; with HL-60 [3] (Homo sapiens, HL-60), 1.3 µM. The same molecule came in with an MNEC in the data set filed under Rattus norvegicus of 5 µM.

`CCCCCCCCCCCC(CCCCCC)CCCCCCOCC(COP(=O)([O-])OCC[N+](C)(C)C)OC` (stereo unspecified) gave a logP in data set [2] of 9.08. Also, half-maximal inhibition in the data set on HL-60 [1] (Homo sapiens, HL-60, 24 h) (IC50) required 50 µM. The molecule further gave an MNEC in the data set listed under Rattus norvegicus above 200 µM.
